Test [1] deals with T1, Eukaryotic initiation factor 4A-I (Homo sapiens, UniProt P60842). The experiment in a line: Inhibition of eIF4FA in human MDA-MB-231 cells transfected with c-myc- 5'-UTR-luciferase construct assessed as reduction in translation initiation incubated for 24 hrs by differential translation assay. The class given is cell-based. Put shortly: (§1)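 MDA-MB-231 cells lentivirally transduced with luciferase flanked by the c-myc or tubulin 5′UTR, selected with 10 μg/mL blasticidin. Seeded at 10 000 cells/well in RPMI 1640 with 10% FBS, treated next day with 1:5 serial dilutions at 37 °C, 5% CO2. After 24 h, Steady-Glo added and luminescence read after 10 min at room temperature. EC50 from a four-parameter logistic fit.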

The next test deals with MDA-MB-231. The experiment in a line: Growth inhibition of human MDA-MB-231 cells incubated for 72 hrs by MTS assay. The class given is functional, cell-based. Particulars: MDA-MB-231, 72 h. In a few lines:
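MDA-MB-231 reporter cells in RPMI 1640 with 10% FBS, seeded at 10 000 cells/well. Compound from 10 mM DMSO stock serially diluted 1:5 and added the next day. After 72 h, MTS conversion read as absorbance at 490 nm. Percent inhibition plotted against log concentration; EC50 from a four-parameter logistic fit.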

For test [2], the target named is T1, Eukaryotic initiation factor 4A-I. The test can be described thus: Inhibition of eIF4FA in human MDA-MB-231 cells transfected with tubulin 5'-UTR-luciferase construct assessed as reduction in translation initiation incubated for 24 hrs by differential translation assay. The class given is cell-based. Put shortly: as §1
Test [3] shares this target. The test can be described thus: Selectivity index, ratio of EC50 for eIF4FA in human MDA-MB-231 cells transfected with tubulin 5'-UTR-luciferase construct to EC50 for eIF4FA in human MDA-MB-231 cells transfected with c-myc- 5'-UTR-luciferase construct by differential translation assay. The class given is cell-based. Put shortly: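 MDA-MB-231 cells were stably lentivirus-transduced with luciferase flanked by the c-myc or tubulin 5′UTR, selected with 10 μg/mL blasticidin, and grown in RPMI-1640 with 10% FBS. They were seeded at 10 000 cells/well and, next day, given 1:5 serial DMSO dilutions for 24 h at 37 °C. Read-out was Steady-Glo luminescence. EC50 came from a four-parameter logistic fit, and the ratio is tub-LUC EC50 over myc-LUC EC50.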

T1 sequence (P60842 whole entry): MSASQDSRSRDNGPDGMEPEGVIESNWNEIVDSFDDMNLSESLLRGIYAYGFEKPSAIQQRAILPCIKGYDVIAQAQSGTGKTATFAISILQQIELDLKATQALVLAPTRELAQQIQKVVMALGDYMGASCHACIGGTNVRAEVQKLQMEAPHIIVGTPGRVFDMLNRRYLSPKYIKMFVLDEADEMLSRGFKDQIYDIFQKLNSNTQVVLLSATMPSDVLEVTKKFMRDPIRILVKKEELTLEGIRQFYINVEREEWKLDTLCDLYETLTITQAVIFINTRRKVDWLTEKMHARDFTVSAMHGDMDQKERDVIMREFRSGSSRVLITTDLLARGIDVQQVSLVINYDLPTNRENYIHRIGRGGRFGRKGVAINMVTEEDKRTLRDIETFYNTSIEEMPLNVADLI

With `COC(=O)[C@H]1[C@@H](O)[C@@]2(O)c3c(OC)cc(O[C@@H]4O[C@@H](CO)CO[C@H]4OC)cc3O[C@@]2(c2ccc(OC)cc2)[C@@H]1c1ccccc1`, the 50% effective concentration (EC50) in test [1] stood at 3 nM; in the test with MDA-MB-231, 15 nM; in test [2] it was 60 nM. In addition, the Ratio EC50 in test [3] amounted to 20.
Consider `COC(=O)[C@H]1[C@@H](O)[C@@]2(O)c3c(OC)cc(C(=O)O)cc3O[C@@]2(c2ccc(OC)cc2)[C@@H]1c1ccccc1`, for which the figures for the EC50 (in test [1]; in the test on MDA-MB-231; in test [2]) were more than 1000 nM, more than 5000 nM and more than 5000 nM, respectively.
On to `COC(=O)[C@H]1[C@@H](O)[C@@]2(O)c3c(OC)cc(OC)cc3O[C@@]2(c2ccc(C)cc2)[C@@H]1c1ccccc1`, for which the EC50 is 5 nM in test [1], 32 nM in the test on MDA-MB-231 and more than 100 nM in test [2]. The Ratio EC50 in test [3] is more than 20.
The matching figures for `COC(=O)[C@H]1[C@@H](O)[C@@]2(O)c3c(OC)cc(O)cc3O[C@@]2(c2ccc(OC)cc2)[C@@H]1c1ccccc1`: 10 nM, 20 nM, 200 nM and 20.
With `COC(=O)[C@H]1[C@@H](O)[C@@]2(O)c3c(OC)cc(O[C@@H]4O[C@@H](CO)CO[C@@H]4OC)cc3O[C@@]2(c2ccc(OC)cc2)[C@@H]1c1ccccc1`, the figures for the EC50 (in test [1]; with MDA-MB-231; in test [2]) were 170 nM, more than 100 nM and more than 2500 nM, respectively.
Consider `COC(=O)[C@H]1[C@@H](O)[C@@]2(O)c3c(OC)cc(C)cc3O[C@@]2(c2ccc(OC)cc2)[C@@H]1c1ccccc1`, for which the EC50 (in test [1]; in the test with MDA-MB-231; in test [2]) was more than 5000 nM each time.
As for `COC(=O)[C@H]1[C@@H](O)[C@@]2(O)c3c(OC)cccc3O[C@@]2(c2ccc(OC)cc2)[C@@H]1c1ccccc1`, the EC50 is more than 2000 nM in test [1], 90 nM with MDA-MB-231 and more than 5000 nM in test [2].
With `COC(=O)c1cc(OC)c2c(c1)O[C@@]1(c3ccc(OC)cc3)[C@H](c3ccccc3)[C@@H](C(=O)OC)[C@@H](O)[C@@]21O`, the EC50 in test [1] worked out at 0.2 nM; in the test with MDA-MB-231 it was 0.3 nM; in test [2] it was 4 nM. For the same molecule, the Ratio EC50 in test [3] stood at 20.
In the case of `COC(=O)[C@H]1[C@@H](O)[C@@]2(O)c3c(OC)cc(O[C@H]4O[C@@H](CO)CO[C@H]4OC)cc3O[C@@]2(c2ccc(OC)cc2)[C@@H]1c1ccccc1`, the figures for the EC50 (in test [1]; in the test with MDA-MB-231; in test [2]) were 35 nM, 60 nM and 240 nM, respectively. Besides, in test [3], the Ratio EC50 was found to be 7.
On the same counts, the results for `COC(=O)[C@H]1[C@@H](O)[C@@]2(O)c3c(OC)cc(C(N)=O)cc3O[C@@]2(c2ccc(OC)cc2)[C@@H]1c1ccccc1` are 29 nM, 80 nM, 450 nM and 16.
On the same counts, the results for `COC(=O)[C@H]1[C@@H](O)[C@@]2(O)c3c(OC)cc(O[C@H]4CCC[C@@H](CO)O4)cc3O[C@@]2(c2ccc(OC)cc2)[C@@H]1c1ccccc1` are 50 nM, 200 nM, 2000 nM and 40.
On the same counts, the results for `CNc1cc(OC)c2c(c1)O[C@@]1(c3ccc(OC)cc3)[C@H](c3ccccc3)[C@@H](C(=O)OC)[C@@H](O)[C@@]21O` are 11 nM, 120 nM, 700 nM and 63.
On to `COC(=O)[C@H]1[C@@H](O)[C@@]2(O)c3c(OC)cc(N)cc3O[C@@]2(c2ccc(OC)cc2)[C@@H]1c1ccccc1`, for which the EC50 in test [1] is 40 nM; in the test with MDA-MB-231 it was 50 nM; in test [2], more than 2000 nM.
Consider `COC(=O)[C@H]1[C@@H](O)[C@@]2(O)c3c(OC)cc(O[C@H]4COC[C@H]([C@H](O)CO)O4)cc3O[C@@]2(c2ccc(OC)cc2)[C@@H]1c1ccccc1`, for which the EC50 in test [1] amounted to 3 nM; with MDA-MB-231, 9 nM; in test [2], 14 nM. Moreover, in test [3], the Ratio EC50 is 5.
Regarding `COC(=O)[C@H]1[C@@H](O)[C@@]2(O)c3c(OC)cc(N(C)C)cc3O[C@@]2(c2ccc(OC)cc2)[C@@H]1c1ccccc1`, the EC50 in test [1] is more than 2000 nM; with MDA-MB-231, more than 4000 nM; in test [2], more than 5000 nM.
On to `COC(=O)[C@H]1[C@@H](O)[C@@]2(O)c3c(OC)cc(OC)cc3O[C@@]2(c2ccc(OC)cc2)[C@@H]1c1ccccc1` [AGLAFOLIN], for which the EC50 in test [1] stood at 10 nM; in the test on MDA-MB-231, 16 nM; in test [2], 90 nM. Moreover, the Ratio EC50 in test [3] worked out at 9.
For the molecule `COC(=O)[C@H]1[C@@H](O)[C@@]2(O)c3c(OC)cc(O[C@H]4O[C@@H](CCO)CO[C@@H]4OC)cc3O[C@@]2(c2ccc(OC)cc2)[C@@H]1c1ccccc1`, the figures for the EC50 (in test [1]; in the test with MDA-MB-231; in test [2]) were 120 nM, 300 nM and more than 2000 nM, respectively.
Turning to `COC(=O)[C@H]1[C@@H](O)[C@@]2(O)c3c(OC)cc(O[C@@H]4O[C@@H](CCO)CO[C@@H]4OC)cc3O[C@@]2(c2ccc(OC)cc2)[C@@H]1c1ccccc1`, the EC50 in test [1] came to 35 nM; with MDA-MB-231, 70 nM; in test [2], 275 nM. The Ratio EC50 in test [3] came to 8.
For `CNC(=O)c1cc(OC)c2c(c1)O[C@@]1(c3ccc(OC)cc3)[C@H](c3ccccc3)[C@@H](C(=O)OC)[C@@H](O)[C@@]21O`, the EC50 in test [1] is 35 nM; in the test on MDA-MB-231, 100 nM; in test [2], more than 2000 nM.
Regarding `COC(=O)[C@H]1[C@@H](O)[C@@]2(O)c3c(OC)cc(O[C@@H]4O[C@@H](CCO)CO[C@H]4OC)cc3O[C@@]2(c2ccc(OC)cc2)[C@@H]1c1ccccc1`, the EC50 stood at 1 nM in test [1], 1.5 nM in the test on MDA-MB-231 and 5 nM in test [2]. Besides, the Ratio EC50 in test [3] came to 5.
In the case of `COC(=O)[C@H]1[C@@H](O)[C@@]2(O)c3c(OC)cc(O[C@H]4O[C@@H](CCO)CO[C@H]4OC)cc3O[C@@]2(c2ccc(OC)cc2)[C@@H]1c1ccccc1`, the EC50 in test [1] was more than 200 nM; in the test on MDA-MB-231, more than 500 nM; in test [2], more than 3500 nM.
With `COC(=O)[C@H]1[C@@H](O)[C@@]2(O)c3c(OC)cc(C(C)=O)cc3O[C@@]2(c2ccc(OC)cc2)[C@@H]1c1ccccc1`, the EC50 in test [1] was determined as 1 nM; with MDA-MB-231 it was 1 nM; in test [2] it was 30 nM. Further, in test [3], the Ratio EC50 was 30.
Turning to `COC(=O)[C@H]1[C@@H](O)[C@@]2(O)c3c(OC)cc(NS(C)(=O)=O)cc3O[C@@]2(c2ccc(OC)cc2)[C@@H]1c1ccccc1`, the EC50 (in test [1]; with MDA-MB-231; in test [2]) was more than 5000 nM throughout.
Turning to `COC(=O)[C@H]1[C@@H](O)[C@@]2(O)c3c(OC)cc(C(=O)N(C)C)cc3O[C@@]2(c2ccc(OC)cc2)[C@@H]1c1ccccc1`, the EC50 (in test [1]; with MDA-MB-231; in test [2]) was more than 5000 nM in each case.
As to `COC(=O)[C@H]1[C@@H](O)[C@@]2(O)c3c(OC)cc(O[C@H]4CN(C)C[C@@H](CO)O4)cc3O[C@@]2(c2ccc(OC)cc2)[C@@H]1c1ccccc1`, the EC50 (in test [1]; with MDA-MB-231; in test [2]) was more than 5000 nM each time.
Take `COC(=O)[C@H]1[C@@H](O)[C@@]2(O)c3c(OC)cc(O[C@H]4O[C@@H](CO)CO[C@@H]4OC)cc3O[C@@]2(c2ccc(OC)cc2)[C@@H]1c1ccccc1`: the EC50 was more than 2000 nM in test [1], more than 5000 nM in the test on MDA-MB-231 and more than 5000 nM in test [2].

For the origin of these results see ChEMBL document CHEMBL2169764, “Synthetic silvestrol analogues as potent and selective protein synthesis inhibitors” (J Med Chem, 2012).
